Laboratory results as given in ChEMBL document CHEMBL1131242, “6beta-Acetoxynortropane: a potent muscarinic agonist with apparent selectivity toward M2-receptors” (J Med Chem, 1998).
Substitutions are numbered along the chain they refer to.

Experiments:
[1] = biological target: T1, Neuronal acetylcholine receptor; alpha4/beta2 (Rattus norvegicus, UniProt P09483+P12390); assay: Inhibition of binding of [3H]nicotine to Nicotinic acetylcholine receptor alpha4-beta2 in rat cerebral cortical membranes; assay type: cell membranes, Membrane
T1 sequence (P09483 whole entry): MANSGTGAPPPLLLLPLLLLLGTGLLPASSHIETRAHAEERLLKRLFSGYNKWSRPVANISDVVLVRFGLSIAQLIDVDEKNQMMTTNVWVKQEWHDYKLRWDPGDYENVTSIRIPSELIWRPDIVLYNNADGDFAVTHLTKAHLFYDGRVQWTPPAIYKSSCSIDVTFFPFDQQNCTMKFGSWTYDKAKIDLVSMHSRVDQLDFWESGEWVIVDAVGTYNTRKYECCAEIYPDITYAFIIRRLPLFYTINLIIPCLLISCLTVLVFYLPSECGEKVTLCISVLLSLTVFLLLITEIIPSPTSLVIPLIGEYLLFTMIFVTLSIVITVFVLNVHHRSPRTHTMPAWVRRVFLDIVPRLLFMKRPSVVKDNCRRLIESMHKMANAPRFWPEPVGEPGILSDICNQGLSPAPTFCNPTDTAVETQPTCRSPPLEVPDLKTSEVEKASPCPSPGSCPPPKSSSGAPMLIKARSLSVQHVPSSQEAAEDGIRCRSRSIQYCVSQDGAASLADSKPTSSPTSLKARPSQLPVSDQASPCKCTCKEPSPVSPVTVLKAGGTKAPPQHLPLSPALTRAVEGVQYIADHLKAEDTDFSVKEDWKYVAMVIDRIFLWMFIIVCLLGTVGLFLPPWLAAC
T1 sequence (P12390 whole entry): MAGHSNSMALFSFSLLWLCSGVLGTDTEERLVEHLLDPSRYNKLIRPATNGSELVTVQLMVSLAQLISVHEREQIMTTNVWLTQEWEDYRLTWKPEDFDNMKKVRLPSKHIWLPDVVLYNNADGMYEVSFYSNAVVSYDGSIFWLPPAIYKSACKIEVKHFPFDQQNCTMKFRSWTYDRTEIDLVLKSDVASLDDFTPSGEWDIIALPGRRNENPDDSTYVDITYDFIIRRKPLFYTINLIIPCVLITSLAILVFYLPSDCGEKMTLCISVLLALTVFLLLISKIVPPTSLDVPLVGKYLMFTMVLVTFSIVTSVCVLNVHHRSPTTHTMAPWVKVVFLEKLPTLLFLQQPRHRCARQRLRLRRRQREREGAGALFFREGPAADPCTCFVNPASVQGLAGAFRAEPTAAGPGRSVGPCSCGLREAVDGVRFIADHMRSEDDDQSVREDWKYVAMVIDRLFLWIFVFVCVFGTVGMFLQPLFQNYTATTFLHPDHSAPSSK
Procedure, shortened: (§1)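 Rat cerebral cortex membranes with 0.2 nM [3H]nicotine in HEPES binding buffer pH 7.4 containing 200 µM diisopropyl fluorophosphate. Incubation was 120 min at 0–4 °C, in triplicate. Nonspecific binding used 1 µM nicotine. Samples were filtered through polyethylenimine-soaked GF/B filters and counted.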

[2] = biological target: T1, Neuronal acetylcholine receptor; alpha4/beta2; assay: (§2) The compound was evaluated for percentage inhibition of binding of [3H]- nicotine to Nicotinic acetylcholine receptor alpha4-beta2 in Rat Cerebral Cortical Membranes; assay type: protein-complex assay; procedure, shortened: as §1
[3] = biological target: T2, Muscarinic acetylcholine receptor M1 (Homo sapiens) (UniProt P11229); assay: Percentage inhibition of binding of [3H]quinuclidinyl benzilate to muscarinic receptors in membranes of CHO cells transfected with Muscarinic acetylcholine receptor M1; assay type: cell membranes; conditions: concentration not given here
T2 sequence (whole entry): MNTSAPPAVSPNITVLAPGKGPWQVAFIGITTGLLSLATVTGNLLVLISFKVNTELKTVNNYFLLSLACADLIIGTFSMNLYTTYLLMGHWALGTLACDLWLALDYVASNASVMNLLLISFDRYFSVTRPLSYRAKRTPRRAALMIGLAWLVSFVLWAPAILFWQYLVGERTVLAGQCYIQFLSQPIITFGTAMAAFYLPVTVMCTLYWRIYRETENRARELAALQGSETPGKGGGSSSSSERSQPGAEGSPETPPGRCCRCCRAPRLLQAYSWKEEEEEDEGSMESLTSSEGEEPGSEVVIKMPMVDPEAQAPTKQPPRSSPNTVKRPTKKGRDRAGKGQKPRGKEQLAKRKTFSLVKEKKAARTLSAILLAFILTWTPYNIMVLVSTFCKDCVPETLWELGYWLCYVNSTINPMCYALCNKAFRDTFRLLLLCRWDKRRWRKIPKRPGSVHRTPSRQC
Procedure, shortened: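 Membranes from CHO cells expressing human M1–M4 receptors in 25 mM sodium phosphate pH 7.4 with 5 mM MgCl2, 30 min at 37 °C, triplicate. [3H]quinuclidinyl benzilate was 0.2 nM for M1 and M3 and 0.1 nM for M2 and M4. Nonspecific binding used 10 µM atropine for M1 and 1 µM for the others.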

[4] = biological target: T3, Muscarinic acetylcholine receptor M4 (Homo sapiens, UniProt P08173); assay: Inhibition of binding of [3H]quinuclidinyl benzilate to muscarinic receptors in membranes of CHO cells transfected with Muscarinic acetylcholine receptor M4; assay type: cell membranes
T3 sequence (P08173 whole entry): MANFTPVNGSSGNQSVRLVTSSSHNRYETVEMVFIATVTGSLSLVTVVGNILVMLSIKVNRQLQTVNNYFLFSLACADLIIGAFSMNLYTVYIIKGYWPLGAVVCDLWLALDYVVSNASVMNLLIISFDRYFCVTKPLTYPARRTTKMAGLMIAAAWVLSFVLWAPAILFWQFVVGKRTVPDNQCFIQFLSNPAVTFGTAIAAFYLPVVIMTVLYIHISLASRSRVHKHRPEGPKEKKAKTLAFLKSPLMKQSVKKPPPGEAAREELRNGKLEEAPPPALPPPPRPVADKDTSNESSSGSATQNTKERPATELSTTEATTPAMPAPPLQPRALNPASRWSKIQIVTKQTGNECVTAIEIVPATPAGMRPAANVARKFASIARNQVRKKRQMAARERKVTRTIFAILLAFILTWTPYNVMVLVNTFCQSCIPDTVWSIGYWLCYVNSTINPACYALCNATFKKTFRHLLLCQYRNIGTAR

[5] = biological target: T4, Muscarinic acetylcholine receptor M1 (Rattus norvegicus, UniProt P08482); assay: Inhibition of binding of [3H]oxotremorine M to Muscarinic acetylcholine receptor M1 in rat cerebral cortical membranes; assay type: cell membranes, Membrane
T4 sequence (P08482 whole entry): T2 sequence (whole entry) with A5V, T254S, P309S, R320K, A337G, I413V
Procedure, shortened: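 Agonist radioligand assay: rat cortical membranes with 2 nM [3H]oxotremorine M in 25 mM sodium phosphate pH 7.4 with 5 mM MgCl2, 2 h at 25 °C, in triplicate. Nonspecific binding used 5 µM atropine. Filtration followed by scintillation counting.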

[6] = biological target: Muscarinic acetylcholine receptor M3 (Homo sapiens, UniProt P20309); assay: Inhibition of binding of [3H]quinuclidinyl benzilate to muscarinic receptors in membranes of CHO cells transfected with Muscarinic acetylcholine receptor M3; assay type: cell membranes
Chain of Muscarinic acetylcholine receptor M3 (P20309 whole entry): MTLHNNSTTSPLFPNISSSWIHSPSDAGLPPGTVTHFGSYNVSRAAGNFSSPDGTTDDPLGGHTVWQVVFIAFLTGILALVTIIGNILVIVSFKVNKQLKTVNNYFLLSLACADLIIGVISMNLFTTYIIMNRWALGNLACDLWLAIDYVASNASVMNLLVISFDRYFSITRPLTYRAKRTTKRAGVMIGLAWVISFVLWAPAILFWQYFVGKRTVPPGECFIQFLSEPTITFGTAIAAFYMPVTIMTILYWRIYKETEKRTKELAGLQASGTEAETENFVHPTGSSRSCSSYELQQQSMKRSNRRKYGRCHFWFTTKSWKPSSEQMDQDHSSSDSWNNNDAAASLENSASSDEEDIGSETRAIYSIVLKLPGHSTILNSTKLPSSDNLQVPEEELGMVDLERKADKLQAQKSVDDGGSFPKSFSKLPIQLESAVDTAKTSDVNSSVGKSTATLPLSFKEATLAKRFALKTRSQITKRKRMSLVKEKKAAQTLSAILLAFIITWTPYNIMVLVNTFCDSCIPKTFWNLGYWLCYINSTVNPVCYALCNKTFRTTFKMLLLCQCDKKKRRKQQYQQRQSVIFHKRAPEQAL

[7] = biological target: T5, Muscarinic acetylcholine receptor M2 (Homo sapiens, UniProt P08172); assay: Inhibition of binding of [3H]quinuclidinyl benzilate to muscarinic receptors in membranes of CHO cells transfected with Muscarinic acetylcholine receptor M2; assay type: cell membranes
T5 sequence (P08172 whole entry): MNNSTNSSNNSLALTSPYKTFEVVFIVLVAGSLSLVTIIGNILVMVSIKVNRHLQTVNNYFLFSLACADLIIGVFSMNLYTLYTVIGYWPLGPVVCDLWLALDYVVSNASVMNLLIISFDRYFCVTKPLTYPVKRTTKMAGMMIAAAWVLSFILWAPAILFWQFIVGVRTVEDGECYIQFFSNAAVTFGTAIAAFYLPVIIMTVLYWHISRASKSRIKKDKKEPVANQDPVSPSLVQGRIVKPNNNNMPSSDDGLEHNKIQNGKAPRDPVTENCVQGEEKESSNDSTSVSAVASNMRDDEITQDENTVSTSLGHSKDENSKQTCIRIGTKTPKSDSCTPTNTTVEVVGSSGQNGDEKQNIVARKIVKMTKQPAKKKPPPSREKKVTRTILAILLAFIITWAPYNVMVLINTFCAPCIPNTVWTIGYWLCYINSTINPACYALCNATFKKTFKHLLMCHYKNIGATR

[8] = biological target: Muscarinic acetylcholine receptor M4 (Homo sapiens) (UniProt P08173); assay: Inhibition of binding of [3H]quinuclidinyl benzilate to Muscarinic acetylcholine receptor M4 in membranes of transfected CHO cells
[9] = biological target: Muscarinic acetylcholine receptor M1 (Homo sapiens) (UniProt P11229); assay: Inhibition of binding of [3H]quinuclidinyl benzilate to human Muscarinic acetylcholine receptor M1 in membranes of transfected CHO cells at 300 uM concentration; conditions: Membrane
[10] = biological target: T4, Muscarinic acetylcholine receptor M1; assay: Affinity versus [3H]oxotremorine M (agonist) binding to Muscarinic acetylcholine receptor M1 in Rat Cerebral Cortical Membranes, (Kd=[…])
[11] = biological target: Muscarinic acetylcholine receptor M2 (Homo sapiens) (UniProt P08172); assay: Inhibition of binding of [3H]quinuclidinyl benzilate to Muscarinic acetylcholine receptor M2 in membranes of transfected CHO cells
[12] = biological target: T6, Neuronal acetylcholine receptor; alpha4/beta2 (Rattus norvegicus) (UniProt P09483+P12390); assay: as §2; assay type: protein-complex assay; design: concentration or dose not given beside the values; conditions: concentration not given here; procedure, shortened: as §1
[13] = biological target: T6, Neuronal acetylcholine receptor; alpha4/beta2 (Rattus norvegicus); assay: Inhibition of binding of [3H]nicotine to Nicotinic acetylcholine receptor alpha4-beta2 in rat cerebral cortical membranes at 100 uM concentration; assay type: cell membranes; conditions: Membrane
Procedure, shortened: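 [3H]nicotine (0.2 nM) binding to rat cortical membranes, with 200 µM diisopropyl fluorophosphate, 120 min at 0–4 °C, triplicate. Nonspecific binding with 1 µM nicotine. Percent inhibition at 100 µM test agent; mean ± SEM, n = 4.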

[14] = biological target: T7, Muscarinic acetylcholine receptor M1 (Rattus norvegicus) (UniProt P08482); assay: Percentage inhibition of binding of [3H]quinuclidinyl benzilate to muscarinic acetylcholine receptor M1 in rat cerebral cortical membranes; assay type: cell membranes; design: concentration or dose not given beside the values; conditions: Membrane, concentration not given here
T7 sequence (whole entry): T2 sequence (whole entry) with A5V, T254S, P309S, R320K, A337G, I413V
Procedure, shortened: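 Rat cerebral cortex membranes were homogenised in 50 mM Tris-HCl pH 7.4 and diluted in HEPES binding buffer. They were incubated with 0.2 nM [3H]quinuclidinyl benzilate in 20 mM HEPES pH 7.4 with 10 mM MgCl2 and 100 mM NaCl for 30 min at 37 °C, in triplicate. Nonspecific binding used 1 µM atropine. Filtration was followed by scintillation counting.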

Row | SMILES | Ki [1] [µM] | Ki [2] [µM] | inhibition [12] [%] | inhibition [13] [%] | inhibition [14] [%] | further results
1 | CC(=O)O[C@H]1CCC2CCC1N2 (stereo not given in full) | 32 | 32 |  |  |  | 
2 | COC(=O)C1CC2CCCC1N2 (stereo not given) | 0.15 | 0.15 |  |  |  | inhibition [3]: 24%; Ki [4]: 7.9 µM; Ki [5]: 0.26 µM; Ki [6]: 18 µM; Ki [7]: 0.48 µM; Ki [8]: 7.9 µM; inhibition [9]: 24%; Ki [10]: 0.26 µM; Ki [11]: 0.48 µM
3 | CC(=O)OC1CC2CC(=O)CC1N2 (stereo not given) |  |  | 13 | 13 | 11 | 
4 | CCSC1CCC2NC1CC2C(=O)OC (stereo not given) |  |  | 50 | 50 | 7 | 
5 | COC(=O)[C@H]1CC2NC1CC[C@@H]2OC(C)=O (stereo not given in full) |  |  | 13 | 13 | 1 | 
6 | COC(=O)[C@H]1CC2NC1CC[C@H]2OC(C)=O (stereo not given in full) |  |  | 19 | 19 | 1 | 
7 | COC(=O)C1CC2NC1CCC2=O (stereo not given) |  |  | 15 | 15 | 0 | 
8 | COC(=O)[C@H]1CC2NC1CC[C@H]2O (stereo not given in full) | 64 | 64 |  |  |  | 
